# Reference: ChEMBL document CHEMBL1671716, “Antimicrobial susceptibility patterns for recent clinical isolates of anaerobic bacteria in South Korea” (2010)
# Experiments:
# Bacteroides ovatus = assay: Antimicrobial activity against Bacteroides ovatus assessed as percent susceptible isolates after 48 hrs by agar dilution method; assay type: functional
# Bacteroides fragilis [1] = assay: Antimicrobial activity against Bacteroides fragilis assessed as percent susceptible isolates after 48 hrs by agar dilution method; assay type: functional
# Prevotella intermedia = assay: Antimicrobial activity against Prevotella intermedia assessed as percent resistant isolates after 48 hrs by agar dilution method; assay type: functional
# How it was run: (§1)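 CLSI agar dilution on recent Korean clinical anaerobe isolates. Inoculum 10^5 CFU per spot by replicator. Plates incubated in an anaerobic chamber at 37°C for 48 h. For piperacillin plus tazobactam, tazobactam was held constant at 4 μg/ml. Resistance and susceptibility rates derived from MICs.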
# [2] = tested on: Bifidobacterium adolescentis; assay: Antimicrobial activity against Bifidobacterium adolescentis assessed as percent resistant isolates after 48 hrs by agar dilution method; assay type: functional; how it was run: as §1
# Bifidobacterium sp. = assay: Antimicrobial activity against Bifidobacterium sp. after 48 hrs by agar dilution method; assay type: functional
# How it was run: (§2)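 MICs on clinical anaerobe isolates by the CLSI agar dilution method. Inoculum of 10^5 CFU applied with a Steers replicator. Plates incubated 48 h at 37°C in an anaerobic chamber.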
# Prevotella bivia = assay: Antimicrobial activity against Prevotella bivia after 48 hrs by agar dilution method; assay type: functional
# How it was run: (§3)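 CLSI agar dilution (M11-A7); inoculum 10^5 CFU applied by replicator; plates incubated anaerobically 48 h at 37°C. For piperacillin-tazobactam, tazobactam held constant at 4 μg/ml.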
# [3] = tested on: Bifidobacterium adolescentis; assay: Antimicrobial activity against Bifidobacterium adolescentis after 48 hrs by agar dilution method; assay type: functional; how it was run: as §2
# Fusobacterium mortiferum = assay: Antimicrobial activity against Fusobacterium mortiferum after 48 hrs by agar dilution method; assay type: functional; how it was run: as §3
# Clostridioides difficile [4] = assay: Antimicrobial activity against Clostridium difficile assessed as percent resistant isolates after 48 hrs by agar dilution method; assay type: functional
# Anaerococcus prevotii [5] = assay: Antimicrobial activity against Anaerococcus prevotii after 48 hrs by agar dilution method; assay type: functional; how it was run: as §2
# Bacteroides caccae = assay: Antimicrobial activity against Bacteroides caccae assessed as percent resistant isolates after 48 hrs by agar dilution method; assay type: functional; how it was run: as §1
# Prevotella buccae = assay: Antimicrobial activity against Prevotella buccae assessed as percent susceptible isolates after 48 hrs by agar dilution method; assay type: functional, Segatella buccae; how it was run: as §3
# Actinomyces naeslundii = assay: Antimicrobial activity against Actinomyces naeslundii after 48 hrs by agar dilution method; assay type: functional; how it was run: as §2
# Eubacterium sp. = assay: Antimicrobial activity against Eubacterium sp. assessed as percent susceptible isolates after 48 hrs by agar dilution method; assay type: functional; how it was run: as §3
# Eggerthella lenta = assay: Antimicrobial activity against Eubacterium lentum after 48 hrs by agar dilution method; assay type: functional; how it was run: as §3
# [6] = tested on: Parabacteroides distasonis; assay: Antimicrobial activity against Bacteroides distasonis after 48 hrs by agar dilution method; assay type: functional; how it was run: as §2
# [7] = tested on: Bifidobacterium adolescentis; assay: Antimicrobial activity against Bifidobacterium adolescentis assessed as percent susceptible isolates after 48 hrs by agar dilution method; assay type: functional
# Clostridium perfringens = assay: Antimicrobial activity against Clostridium perfringens after 48 hrs by agar dilution method; assay type: functional
# Phocaeicola vulgatus = assay: Antimicrobial activity against Bacteroides vulgatus after 48 hrs by agar dilution method; assay type: functional; how it was run: as §2
# [8] = tested on: Peptostreptococcus anaerobius; assay: Antimicrobial activity against Peptostreptococcus anaerobius assessed as percent susceptible isolates after 48 hrs by agar dilution method; assay type: functional; how it was run: as §1
# Anaerococcus prevotii [9] = assay: Antimicrobial activity against Anaerococcus prevotii assessed as percent resistant isolates after 48 hrs by agar dilution method; assay type: functional; how it was run: as §1
# Bacteroides fragilis [10] = assay: Antimicrobial activity against Bacteroides fragilis after 48 hrs by agar dilution method; assay type: functional; how it was run: as §2
# Clostridioides difficile [11] = assay: Antimicrobial activity against Clostridium difficile after 48 hrs by agar dilution method; assay type: functional
# [12] = tested on: Peptoniphilus asaccharolyticus; assay: Antimicrobial activity against Peptoniphilus asaccharolyticus assessed as percent susceptible isolates after 48 hrs by agar dilution method; assay type: functional; how it was run: as §3
# Hoylesella oralis [13] = assay: Antimicrobial activity against Prevotella oralis assessed as percent resistant isolates after 48 hrs by agar dilution method; assay type: functional; how it was run: as §1
# Schaalia odontolytica = assay: Antimicrobial activity against Actinomyces odontolyticus assessed as percent susceptible isolates after 48 hrs by agar dilution method; assay type: functional
# Actinomyces israelii = assay: Antimicrobial activity against Actinomyces israelii assessed as percent resistant isolates after 48 hrs by agar dilution method; assay type: functional; how it was run: as §1
# Hoylesella oralis [14] = assay: Antimicrobial activity against Prevotella oralis after 48 hrs by agar dilution method; assay type: functional; how it was run: as §3
# [15] = tested on: Peptostreptococcus anaerobius; assay: Antimicrobial activity against Peptostreptococcus anaerobius after 48 hrs by agar dilution method; assay type: functional; how it was run: as §3
smiles,measurement,setting,value
C[C@@H](O)[C@H]1C(=O)N2C(C(=O)O)=C(S[C@@H]3CN[C@H](C(=O)N(C)C)C3)[C@H](C)[C@H]12 [MEROPENEM],Activity,Bacteroides ovatus,98%
same,Activity,Bacteroides fragilis [1],92%
same,Activity,Prevotella intermedia,0%
same,Activity,[2],0%
same,MIC50,Bifidobacterium sp.,0.125 µg/mL
same,MIC90,Bifidobacterium sp.,2 µg/mL
same,MIC50,Prevotella bivia,0.125 µg/mL
same,MIC90,Prevotella bivia,0.5 µg/mL
same,MIC50,[3],0.125 µg/mL
same,MIC90,[3],2 µg/mL
same,MIC,Fusobacterium mortiferum,0.008 µg/mL
same,Activity,Clostridioides difficile [4],0%
same,MIC50,Anaerococcus prevotii [5],0.06 µg/mL
same,MIC90,Anaerococcus prevotii [5],0.125 µg/mL
same,Activity,Bacteroides caccae,0%
same,Activity,Prevotella buccae,100%
same,MIC50,Actinomyces naeslundii,0.125 µg/mL
same,MIC90,Actinomyces naeslundii,2 µg/mL
same,Activity,Eubacterium sp.,92%
same,MIC50,Eggerthella lenta,0.125 µg/mL
same,MIC90,Eggerthella lenta,2 µg/mL
same,MIC50,[6],0.25 µg/mL
same,MIC90,[6],2 µg/mL
same,Activity,[7],92%
same,MIC50,Clostridium perfringens,0.015 µg/mL
same,MIC90,Clostridium perfringens,0.015 µg/mL
same,MIC50,Phocaeicola vulgatus,0.25 µg/mL
same,MIC90,Phocaeicola vulgatus,2 µg/mL
same,Activity,[8],100%
same,Activity,Anaerococcus prevotii [9],0%
same,MIC50,Bacteroides fragilis [10],0.125 µg/mL
same,MIC90,Bacteroides fragilis [10],4 µg/mL
same,MIC50,Clostridioides difficile [11],2 µg/mL
same,MIC90,Clostridioides difficile [11],2 µg/mL
same,Activity,[12],100%
same,Activity,Hoylesella oralis [13],0%
same,Activity,Schaalia odontolytica,92%
same,Activity,Actinomyces israelii,8%
same,MIC50,Hoylesella oralis [14],0.125 µg/mL
same,MIC90,Hoylesella oralis [14],0.5 µg/mL
same,MIC,[15],0.01 µg/mL
same,MIC50,[15],0.25 µg/mL
same,MIC90,[15],4 µg/mL
CO[C@@]1(NC(=O)Cc2cccs2)C(=O)N2C(C(=O)O)=C(COC(N)=O)CS[C@@H]21 [CEFOXITIN],Activity,Bacteroides ovatus,25%
same,Activity,Bacteroides fragilis [1],79%
same,Activity,Prevotella intermedia,0%
same,Activity,[2],0%
same,MIC50,Bifidobacterium sp.,2 µg/mL
same,MIC90,Bifidobacterium sp.,16 µg/mL
same,MIC50,Prevotella bivia,1 µg/mL
same,MIC90,Prevotella bivia,32 µg/mL
same,MIC50,[3],2 µg/mL
same,MIC90,[3],16 µg/mL
same,MIC,Fusobacterium mortiferum,0.06 µg/mL
same,Activity,Clostridioides difficile [4],100%
same,MIC50,Anaerococcus prevotii [5],0.5 µg/mL
same,MIC90,Anaerococcus prevotii [5],1 µg/mL
same,Activity,Bacteroides caccae,7%
same,Activity,Prevotella buccae,89%
same,MIC50,Actinomyces naeslundii,2 µg/mL
same,MIC90,Actinomyces naeslundii,16 µg/mL
same,Activity,Eubacterium sp.,92%
same,MIC50,Eggerthella lenta,2 µg/mL
same,MIC90,Eggerthella lenta,16 µg/mL
same,MIC50,[6],32 µg/mL
same,MIC90,[6],32 µg/mL
same,Activity,[7],92%
same,MIC50,Clostridium perfringens,1 µg/mL
same,MIC90,Clostridium perfringens,2 µg/mL
same,MIC50,Phocaeicola vulgatus,32 µg/mL
same,MIC90,Phocaeicola vulgatus,32 µg/mL
same,Activity,[8],100%
same,Activity,Anaerococcus prevotii [9],0%
same,MIC50,Bacteroides fragilis [10],16 µg/mL
same,MIC90,Bacteroides fragilis [10],32 µg/mL
same,MIC,Clostridioides difficile [11],64 µg/mL
same,MIC50,Clostridioides difficile [11],64 µg/mL
same,MIC90,Clostridioides difficile [11],> 128 µg/mL
same,Activity,[12],100%
same,Activity,Hoylesella oralis [13],0%
same,Activity,Schaalia odontolytica,92%
same,Activity,Actinomyces israelii,0%
same,MIC50,Hoylesella oralis [14],1 µg/mL
same,MIC90,Hoylesella oralis [14],32 µg/mL
same,MIC50,[15],1 µg/mL
same,MIC90,[15],16 µg/mL
COc1c(N2C[C@@H]3CCCN[C@@H]3C2)c(F)cc2c(=O)c(C(=O)O)cn(C3CC3)c12 [MOXIFLOXACIN],Activity,Bacteroides ovatus,72%
same,Activity,Bacteroides fragilis [1],84%
same,Activity,Prevotella intermedia,0%
same,Activity,[2],15%
same,MIC50,Bifidobacterium sp.,1 µg/mL
same,MIC90,Bifidobacterium sp.,2 µg/mL
same,MIC50,[3],1 µg/mL
same,MIC90,[3],2 µg/mL
same,MIC50,Anaerococcus prevotii [5],0.25 µg/mL
same,MIC90,Anaerococcus prevotii [5],8 µg/mL
same,Activity,Bacteroides caccae,18%
same,Activity,Prevotella buccae,56%
same,MIC50,Actinomyces naeslundii,1 µg/mL
same,MIC90,Actinomyces naeslundii,2 µg/mL
same,Activity,Eubacterium sp.,92%
same,MIC50,Eggerthella lenta,1 µg/mL
same,MIC90,Eggerthella lenta,2 µg/mL
same,MIC50,[6],2 µg/mL
same,MIC90,[6],16 µg/mL
same,Activity,[7],92%
same,MIC50,Phocaeicola vulgatus,2 µg/mL
same,MIC90,Phocaeicola vulgatus,16 µg/mL
same,Activity,[8],92%
same,Activity,Anaerococcus prevotii [9],13%
same,Activity,[12],100%
same,Activity,Hoylesella oralis [13],11%
same,Activity,Schaalia odontolytica,92%
same,Activity,Actinomyces israelii,0%
same,MIC50,Hoylesella oralis [14],2 µg/mL
same,MIC90,Hoylesella oralis [14],8 µg/mL
same,MIC50,[15],0.125 µg/mL
same,MIC90,[15],0.25 µg/mL
